Key:
[1] = biological target: T1, Serotonin 3 (5-HT3) receptor (Rattus norvegicus, UniProt P35563+Q9JJ16); test: Compound was evaluated for its binding affinity for 5-hydroxytryptamine 3 receptor by measuring displacement [3H]GR-65630 in rat cerebral cortex.; format: tissue-based
T1 sequence (P35563 whole entry): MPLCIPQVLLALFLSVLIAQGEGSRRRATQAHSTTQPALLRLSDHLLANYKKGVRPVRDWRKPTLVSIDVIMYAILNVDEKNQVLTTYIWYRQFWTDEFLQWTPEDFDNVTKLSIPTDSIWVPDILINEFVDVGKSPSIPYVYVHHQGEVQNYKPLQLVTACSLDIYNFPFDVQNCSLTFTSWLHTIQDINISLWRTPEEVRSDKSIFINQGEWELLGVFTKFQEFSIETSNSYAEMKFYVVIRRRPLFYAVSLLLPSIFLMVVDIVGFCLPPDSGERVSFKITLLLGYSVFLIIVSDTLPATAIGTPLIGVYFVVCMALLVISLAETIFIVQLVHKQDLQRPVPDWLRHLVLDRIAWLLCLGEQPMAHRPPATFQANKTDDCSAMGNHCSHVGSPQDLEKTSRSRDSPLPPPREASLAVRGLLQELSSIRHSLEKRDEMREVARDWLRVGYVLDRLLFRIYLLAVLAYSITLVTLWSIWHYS
T1 sequence (Q9JJ16 whole entry): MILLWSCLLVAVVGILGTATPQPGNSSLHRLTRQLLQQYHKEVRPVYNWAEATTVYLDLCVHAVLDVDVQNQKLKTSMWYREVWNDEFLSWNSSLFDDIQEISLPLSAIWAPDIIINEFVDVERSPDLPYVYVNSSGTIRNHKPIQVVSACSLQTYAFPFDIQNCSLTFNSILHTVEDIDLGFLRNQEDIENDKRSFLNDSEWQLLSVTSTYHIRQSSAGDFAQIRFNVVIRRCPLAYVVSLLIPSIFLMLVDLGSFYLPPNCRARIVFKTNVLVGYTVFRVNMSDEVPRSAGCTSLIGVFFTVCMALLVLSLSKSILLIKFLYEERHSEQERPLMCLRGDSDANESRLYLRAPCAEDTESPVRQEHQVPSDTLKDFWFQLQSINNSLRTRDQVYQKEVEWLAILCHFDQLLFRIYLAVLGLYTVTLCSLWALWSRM

[2] = biological target: Serotonin (5-HT) receptor; test: Potency was evaluated on rabbit heart serotonergic receptors; parameters: species or system Oryctolagus cuniculus
[3] = biological target: T2, Muscarinic acetylcholine receptor M1 (Rattus norvegicus, UniProt P08482); test: Compound was evaluated for its binding affinity for Muscarinic acetylcholine receptor M1 by measuring displacement of [3H]- pirenzepine from rat hippocampus; format: tissue-based
T2 sequence (P08482 whole entry): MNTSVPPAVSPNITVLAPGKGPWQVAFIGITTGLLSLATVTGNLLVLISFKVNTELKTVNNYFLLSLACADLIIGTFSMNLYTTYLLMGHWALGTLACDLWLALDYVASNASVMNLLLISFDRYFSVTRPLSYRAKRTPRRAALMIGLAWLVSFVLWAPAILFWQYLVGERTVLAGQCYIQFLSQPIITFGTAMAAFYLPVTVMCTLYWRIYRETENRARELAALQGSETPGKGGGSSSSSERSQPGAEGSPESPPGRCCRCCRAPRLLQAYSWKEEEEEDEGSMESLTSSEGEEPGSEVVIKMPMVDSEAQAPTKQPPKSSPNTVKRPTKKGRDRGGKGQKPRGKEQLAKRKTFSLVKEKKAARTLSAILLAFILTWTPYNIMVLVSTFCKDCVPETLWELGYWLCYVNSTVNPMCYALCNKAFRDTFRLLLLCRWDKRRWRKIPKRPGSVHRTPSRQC
Method in brief: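 Adult rat hippocampus homogenized 1:200 w/v in 50 mM Na/K phosphate pH 7.4 with 1 mM EDTA and 0.1 mM PMSF. 0.5 mg tissue competed against [3H]pirenzepine (0.7-1 nM) for 2 h 30 min at 25 °C. Bound separated by filtration on 0.3% polyethylenimine-treated GF/C filters. Atropine defined nonspecific binding.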

[4] = biological target: T3, Muscarinic acetylcholine receptor M2 (Rattus norvegicus, UniProt P10980); test: Compound was evaluated for its binding affinity for Muscarinic acetylcholine receptor M2 by measuring displacement of [3H]- NMS ligand from rat cardiac cells.
T3 sequence (P10980 whole entry): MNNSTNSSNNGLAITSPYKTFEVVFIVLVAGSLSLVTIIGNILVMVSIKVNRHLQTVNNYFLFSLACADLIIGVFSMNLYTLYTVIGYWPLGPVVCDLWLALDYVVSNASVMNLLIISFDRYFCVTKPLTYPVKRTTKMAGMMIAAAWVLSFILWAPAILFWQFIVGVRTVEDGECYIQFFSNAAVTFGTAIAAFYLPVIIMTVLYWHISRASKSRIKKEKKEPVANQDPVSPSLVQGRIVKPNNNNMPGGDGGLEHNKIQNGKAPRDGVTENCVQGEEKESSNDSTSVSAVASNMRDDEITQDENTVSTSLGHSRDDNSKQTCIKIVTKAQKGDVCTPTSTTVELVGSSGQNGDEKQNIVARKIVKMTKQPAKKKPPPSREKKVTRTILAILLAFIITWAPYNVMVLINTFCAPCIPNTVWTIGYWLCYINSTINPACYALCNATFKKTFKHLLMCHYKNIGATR
Method in brief: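 Adult rat cardiac cells homogenized 1:200 w/v in 50 mM sodium phosphate pH 7.4. Competition run with 0.2 nM [3H]NMS, 0.5 mg tissue and varying unlabeled ligand concentrations for 1 h at 37 °C. Bound separated by GF/C filtration. Atropine used for nonspecific binding.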

[5] = biological target: T1, Serotonin 3 (5-HT3) receptor; test: Compound was evaluated for its binding affinity for 5-hydroxytryptamine 3 receptor by measuring displacement of [3H]granisetron from rat cerebral cortex; format: tissue-based
Method in brief: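 Male Sprague-Dawley rat cerebral cortex homogenized in cold 50 mM HEPES pH 7.5, then washed three times by centrifugation (48000g, 4 °C); roughly 2.5 mg protein/mL. […] Filters were presoaked 2 h in 0.3% polyethylenimine. Nonspecific binding defined with 100 nM zacopride; bound counted by liquid scintillation.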

[6] = biological target: T1, Serotonin 3 (5-HT3) receptor; test: Compound was evaluated for its binding affinity for 5-hydroxytryptamine 3 receptor by measuring displacement [3H]GR-65630 in rat cerebral cortex; format: tissue-based

SMILES | Ki [3] [µM] | Ki [4] [µM] | IC50 [5] [µM] | Ki [6] [µM] | further results
Cn1cc(-c2noc(C3CN4CCC3CC4)n2)c2ccccc21 (configuration not stated) |  |  |  |  | IC50 [1]: 0.0014 µM
O=C(OC1C2CC3CC1N2CC3=O)c1c[nH]c2ccccc12 (configuration not stated) |  |  |  |  | pA2 [2]: 9.8
CN1CCN(c2cc(-c3ccccc3)cnn2)CC1 | 62 | 80 | 0.036 |  | 
CN1CCN(c2nnc(-c3ccccc3)c3ccccc23)CC1 | 13 | 116 | 0.37 |  | 
CN1CCN(c2ccc(-c3ccccc3)nn2)CC1 | 15.6 | 71 | 0.425 |  | 
CN1CCN(c2nncc3ccccc23)CC1 | 10 | 38 | 0.01 |  | 
CN1[C@@H]2CC[C@H]1C[C@@H](OC(=O)c1cc(Cl)cc(Cl)c1)C2 [BEMESETRON] |  |  |  | 0.054 | 
CCN(CC)CCNC(=O)c1cc(Cl)c(N)cc1OC [METOCLOPRAMIDE] |  |  |  | 0.348 | 
CN1[C@@H]2CC[C@H]1C[C@@H](OC(=O)c1c[nH]c3ccccc13)C2 [TROPISETRON] |  |  |  | 0.0032 | 
